In the library only some 0.77% were active in any assay of this set; here they are far more common.
bIAP activator = increases bovine intestinal alkaline phosphatase activity | purified bovine IAP, CDP-star luminescence, 30 min; stronger effect = higher value; fold of DMSO-control signal, blank-subtracted | activation factor at 20 µM | actives 0.17% (n = 200,000) | AID 1016;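 active means activation factor of 2 or more at 20 µM, a signal rise over negative controls twice the positive control's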
hIAP activ = human IAP activation | actives 0.16% (n = 330,000) | activation factor at 10 µM | purified human IAP, CDP-Star luminescence, 30 min; stronger effect = higher value; 1 = vehicle-only enzyme, 0 = enzyme-free background | P09923;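 active means activation factor of the enzyme at least 2-fold when tested at 20 µM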
Target sequence (P09923 whole entry, looked up): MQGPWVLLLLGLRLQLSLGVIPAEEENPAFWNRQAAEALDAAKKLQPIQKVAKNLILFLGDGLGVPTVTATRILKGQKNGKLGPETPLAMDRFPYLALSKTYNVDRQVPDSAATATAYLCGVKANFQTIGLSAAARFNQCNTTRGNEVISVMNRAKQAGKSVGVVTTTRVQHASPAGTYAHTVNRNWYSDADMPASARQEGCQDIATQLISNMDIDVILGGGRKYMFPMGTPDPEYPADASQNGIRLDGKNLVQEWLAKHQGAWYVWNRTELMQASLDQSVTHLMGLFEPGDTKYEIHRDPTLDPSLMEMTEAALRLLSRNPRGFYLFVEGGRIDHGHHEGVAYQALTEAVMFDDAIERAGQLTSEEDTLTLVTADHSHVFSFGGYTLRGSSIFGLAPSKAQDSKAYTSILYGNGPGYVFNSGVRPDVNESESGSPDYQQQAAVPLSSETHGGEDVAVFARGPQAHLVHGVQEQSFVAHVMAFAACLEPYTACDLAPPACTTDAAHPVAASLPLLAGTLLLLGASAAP
mIAP block = blocks mouse intestinal alkaline phosphatase; purified mouse IAP, CDP-Star luminescence, 30 min; inhibition, % at 10 µM; actives 0.2% (n = 330,000);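 active means inhibition of at least 40% at 10 µM in the primary screen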;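 further: plate controls were DMSO with enzyme for no effect and no enzyme wells for full effect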
mIAP act = increases mouse intestinal alkaline phosphatase activity | activation factor at 10 µM | actives 0.24% (n = 330,000) | muIAP, CDP-Star luminescence, 30 min; stronger effect = higher value; 1 = vehicle-only enzyme signal, 0 = enzyme-free wells;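 active means activation factor of at least 2 at 20 µM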
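Assay system: mouse IAP enzyme / Compound: DMSO-dissolved test compounds / Timing: 30 min, room temperature / Measured by: luminescence from enzymatic CDP-Star hydrolysis / Control set: DMSO-only wells, enzyme-free buffer wells as negative control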
hIAP block = blocks human intestinal alkaline phosphatase. P09923. actives 0.12% (n = 330,000). inhibition, % at 10 µM. purified IAP, CDP-Star luminescence, 30 min;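 active means inhibition reaching a set limit with compound at 10 µM in the primary screen, cut at about 35% in these data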;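 further: plate controls were DMSO wells with enzyme for no effect and no-enzyme buffer wells for full effect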
bIAP inhibitor = blocks bovine intestinal alkaline phosphatase activity. purified bovine IAP, CDP-star luminescence, 30 min. inhibition, % at 20 µM. 190,000 tested, under 10 active. AID 1019;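 active means over 50% inhibition of intestinal alkaline phosphatase at 20 µM in the single-dose screen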
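System: Purified bovine intestinal alkaline phosphatase (IAP) enzyme | Input: IAP diluted 1/65,000,000 in the well | Also added: CDP-star chemiluminescent phosphatase substrate, 30 µM final | Dosing: 20 µM single dose | Times: Enzyme reaction for 30 min at room temperature | Detection: Luminescence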
The depositor's hits bear a star.

Cc1ccc(N2C(=O)CS/C2=C(\C(Cl)=C(Cl)Cl)[N+](=O)[O-])cc1 was read as bIAP activator 0.8, hIAP activ 1.18, mIAP block 41.9*, mIAP act 0.581, hIAP block -18.4 and bIAP inhibitor 21.7.
For CCOc1ccc(NC(=O)Nc2ccc3c(c2)N(C)C(=O)CS3)cc1 the results were bIAP activator 1, hIAP activ 1.17, mIAP block -131.5, mIAP act 2.31*, hIAP block -17.4 and bIAP inhibitor -0.4.
`CCN1/C(=C\C=C2\C(=O)N(C)C(=S)N2C)Sc2ccccc21` gave bIAP activator 0.6, hIAP activ 0.627, mIAP block 15.2, mIAP act 0.848, hIAP block 37.3* and bIAP inhibitor 35.2.
CCCCc1c(O)nc(SCC(=O)NC(C)(C)C)n(-c2ccccc2C)c1=O was read as bIAP activator 1, hIAP activ 1.06, mIAP block 41.7*, mIAP act 0.583, hIAP block -6.0 and bIAP inhibitor 3.2.
`COc1ccc2[nH]c3c(c2c1)CCN1C(=O)C(CC(=O)NC/C=C(\C)CCC=C(C)C)C[C@H](C(=O)N2CCCCC2)[C@@]31C` (stereo partly specified) gave mIAP block -100.1 and mIAP act 2*.
Cc1cccc(NS(=O)(=O)c2c(C)[nH]c(C)c2C(=O)N2CCCC2)c1 was read as hIAP activ 0.944, mIAP block -1.9, mIAP act 1.02 and hIAP block 5.6.
`O=C(c1nc2ccccn2c1CNCCn1ccc2ccccc21)N1CCOCC1` gave hIAP activ 1.01, mIAP block -1.2, mIAP act 1.01 and hIAP block -0.7.
Screening COc1ccccc1NS(=O)(=O)c1cc(NC(=O)Nc2ccc(Cl)cc2Cl)ccc1N1CCCCC1 returned bIAP activator 0.9, hIAP activ 1.11, mIAP block -244.3, mIAP act 3.44*, hIAP block -10.9 and bIAP inhibitor 5.1.
Cc1ccc(NP(=O)(Nc2ccc(C)cc2)Nc2ccc(C)cc2)cc1 was read as bIAP activator 1.2, hIAP activ 1.25, mIAP block -146.4, mIAP act 2.46*, hIAP block -25.4 and bIAP inhibitor -21.9.
Screening COc1ccccc1NC(=O)COn1nnc2ccc(S(=O)(=O)N3CCOCC3)cc21 returned bIAP activator 1, hIAP activ 0.987, mIAP block 0.2, mIAP act 0.998, hIAP block 1.3 and bIAP inhibitor -3.4.
For Cc1ccc(NC(=O)CN(C)C(=O)c2cc(S(=O)(=O)N(C)C)ccc2N2CCCC2)cc1 the results were hIAP activ 0.963, mIAP block -3.4, mIAP act 1.03 and hIAP block 3.7.
C[C@H](CO)N1C[C@H](C)[C@H](CN(C)S(=O)(=O)c2cccs2)Oc2ccc(NC(=O)Nc3ccc4c(c3)OCO4)cc2CC1=O was read as hIAP activ 1.02, mIAP block -129.0, mIAP act 2.29* and hIAP block -2.0.
Screening Cc1cccc(NS(=O)(=O)c2ccc3[nH]c(=O)oc3c2)c1C returned hIAP activ 1.08, mIAP block 1.7, mIAP act 0.983 and hIAP block -7.6.
COc1ccc(/C(C)=N/NC(=O)CNC(=O)CCc2ccccc2)c(OC)c1 was read as hIAP activ 1.01, mIAP block -1.3, mIAP act 1.01 and hIAP block -0.8.
Screening Cc1c(-c2ccc(OCc3ccccc3)cc2)nc2ccccc2c1C(=O)O returned hIAP activ 1.12, mIAP block 6.9, mIAP act 0.931 and hIAP block -11.8.
For CCOc1ccccc1NC(=O)c1cccc(NC(=O)CC(c2ccccc2)c2ccccc2)c1 the results were bIAP activator 1.1, hIAP activ 0.965, mIAP block -102.4, mIAP act 2.02*, hIAP block 3.5 and bIAP inhibitor -6.3.
COc1cc(/C=C(\C#N)C(=O)Nc2cccc3ncccc23)ccc1O was read as bIAP activator 1.1, hIAP activ 0.575, mIAP block 5.9, mIAP act 0.941, hIAP block 42.5* and bIAP inhibitor -7.8.
For O=C(Cn1c(=O)cnc2ccccc21)NNC(=O)c1ccccc1Cl the results were hIAP activ 1.07, mIAP block 7.1, mIAP act 0.929 and hIAP block -6.7.
Screening COc1ccc(CCNC(=O)c2cc(-c3ccccc3O)n[nH]2)cc1OC returned bIAP activator 2*, hIAP activ 0.944, mIAP block -91.3, mIAP act 1.91, hIAP block 5.6 and bIAP inhibitor -104.0.
For Cc1ccc(-n2ncc3c(=O)n(CC(N)=O)cnc32)cc1C the results were hIAP activ 1.01, mIAP block -12.3, mIAP act 1.12 and hIAP block -0.6.
For O=C(Nc1ccc(Oc2ccc(NC(=O)Nc3ccccc3Cl)cc2)cc1)Nc1ccccc1Cl the results were hIAP activ 1.01, mIAP block -102.1, mIAP act 2.02* and hIAP block -0.7.
For CC(C)(C)OC(=O)N1CCC(NC(=O)c2[nH]cnc2C(=O)Nc2ccc(Cl)cc2)CC1 the results were hIAP activ 1.65, mIAP block 2.6, mIAP act 0.974 and hIAP block -64.8.
`COc1cccc(NCc2cc3c(C(C)(C)C)nn(-c4ccccc4)c3[nH]c2=O)c1` gave bIAP activator 3.8*, hIAP activ 1.03, mIAP block -8.5, mIAP act 1.08, hIAP block -3.1 and bIAP inhibitor -280.5.
For NS(=O)(=O)c1ccc(-c2ccc(/C=C3\C(=O)Nc4ccccc43)o2)cc1 the results were hIAP activ 0.844, mIAP block 10.7, mIAP act 0.893 and hIAP block 15.6.
Screening O=C1C2C3C=CC(C4CC34)C2C(=O)N1c1ccc2c(c1)OCO2 (stereo unspecified) returned bIAP activator 1, hIAP activ 1.01, mIAP block 3.2, mIAP act 0.968, hIAP block -0.9 and bIAP inhibitor 4.3.
For O=c1[nH]nc(Cc2ncc(C(F)(F)F)cc2Cl)c2ccccc12 the results were hIAP activ 0.942, mIAP block 1.2, mIAP act 0.988 and hIAP block 5.8.
`CC(C)(C)OC(=O)N1CCN(C(=O)c2[nH]cnc2C(=O)N[C@@H](Cc2ccccc2)C(=O)OCc2ccccc2)CC1` gave hIAP activ 1.33, mIAP block 13.3, mIAP act 0.867 and hIAP block -32.8.
`CC(C)(C)n1nc2c(c1NC(=O)c1ccc(Br)o1)CS(=O)C2` (stereo unspecified) gave bIAP activator 2.6*, hIAP activ 1.02, mIAP block 2.4, mIAP act 0.976, hIAP block -2.0 and bIAP inhibitor -158.1.

Bioassay records deposited in PubChem by Sanford-Burnham Center for Chemical Genomics.
